# Source: PubChem
# NR2E3 ag-1: activates human photoreceptor nuclear receptor NR2E3; Q9Y5X4; GST-NR2E3/biotin-RetCOR TR-FRET, 1536-well; inhibition of corepressor binding, % at 4.78 µM; 0.12% of 320,000 active; AID 2300;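 active means percent inhibition above the cutoff of mean plus 3 SD of all tested compounds, set per screening campaign, cut at about 20% in these data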;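 further: 0% = DMSO wells and 100% = biotin wells as full block of FRET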
# Target sequence (Q9Y5X4 whole entry, looked up): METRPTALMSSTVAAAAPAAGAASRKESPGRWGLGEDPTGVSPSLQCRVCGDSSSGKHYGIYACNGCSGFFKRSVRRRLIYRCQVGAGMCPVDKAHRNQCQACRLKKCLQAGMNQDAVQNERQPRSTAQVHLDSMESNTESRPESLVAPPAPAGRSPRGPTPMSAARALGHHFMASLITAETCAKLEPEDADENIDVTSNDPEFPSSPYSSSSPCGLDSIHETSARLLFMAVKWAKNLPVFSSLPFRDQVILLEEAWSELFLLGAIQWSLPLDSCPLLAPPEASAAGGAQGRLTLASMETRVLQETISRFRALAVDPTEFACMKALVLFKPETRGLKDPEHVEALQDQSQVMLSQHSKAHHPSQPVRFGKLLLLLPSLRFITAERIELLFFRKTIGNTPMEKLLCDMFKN
#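 System: GST-tagged NR2E3 plus biotinylated RetCOR corepressor; Amount: 1.35 nM GST-tagged NR2E3 final; Dosing: single nominal compound dose of 4.8 µM; Schedule: 5 h incubation at 4 °C; Technique: TR-FRET with europium anti-GST and streptavidin-D2, 340 nm excitation; Controls: biotin wells as high control, 0.6% DMSO wells as low control.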
# PG9 binder: small molecules binding HIV-1 gp120 antibody PG9. inhibition, % at 6.7 µM. TR-FRET gp120-PG9 antibody binding. 0.43% of 360,000 active; in the data active means inhibition above about 8.5%
# NR2E3 ag-2: activates human NR2E3 receptor; CHO-S Gal4-NCOR/VP16-NR2E3 two-hybrid, luciferase; inhibition of corepressor binding, % at 3.98 µM; 0.35% of 360,000 active; Q9Y5X4;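 active means inhibition above the mean of all tested compounds plus 3 SD, cut at about 70% in these data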;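 further: 0% = DMSO with NR2E3 transfected cells and 100% = cells lacking NR2E3 construct; higher means lower luciferase signal from less NR2E3 corepressor binding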
# GalR3 antagonist: antagonists of human GalR3; O60755; HEK293 GalR3-CNG cAMP membrane potential fluorescence; galR3 body fused to GalR1 C-terminus; inhibition, % at 3 µM; 0.44% of 360,000 active; AID 651719;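 active means inhibition above the screen-wide average plus 3 SD, cut at about 13% in these data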;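 further: forskolin and galanin both at EC90 stimulate the cells; cAMP rise reported by CNG channel membrane potential dye signal; 0% = forskolin plus galanin with DMSO and 100% = forskolin alone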
# Target sequence (O60755 1-299 limits assumed): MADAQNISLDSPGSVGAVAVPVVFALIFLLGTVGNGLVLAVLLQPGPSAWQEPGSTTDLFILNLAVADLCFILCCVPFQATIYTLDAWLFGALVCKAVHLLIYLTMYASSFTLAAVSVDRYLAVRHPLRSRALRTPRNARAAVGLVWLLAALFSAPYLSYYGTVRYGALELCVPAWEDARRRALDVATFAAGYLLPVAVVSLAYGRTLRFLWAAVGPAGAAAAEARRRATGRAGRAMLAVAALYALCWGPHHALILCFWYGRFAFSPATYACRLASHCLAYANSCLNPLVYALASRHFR
# Rev-erbA mod: modulates human Rev-erb alpha binding to DNA; P20393; 0.79% of 370,000 active; Rev-erbα–FITC-DNA binding, fluorescence polarization, 90 min; activity, % at 10 µM;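 active means activity above about 14%, limit read from the data; passing the limit was not always enough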;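 further: 0% = DMSO wells with 35 nM protein and 100% = DMSO wells with 750 nM protein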
# GalR3 conf: confirmation of human galanin receptor 3 antagonists. shares compounds with GalR3 antagonist. HEK293 GalR3 CNG cAMP biosensor, membrane potential fluorescence; galR3 fused to GalR1 carboxy tail; challenged with forskolin and galanin at EC90. inhibition, % at 3 µM. 59% of 1,600 active. AID 652245;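 active means inhibition above the primary screen's cutoff, the mean inhibition of all screened compounds plus 3 SD, cut at about 13% in these data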;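 further: 0% = forskolin plus galanin and 100% = forskolin alone with DMSO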
# HEK-CNG parental: acts as nonspecific agonist in parental HEK-CNG cells. activation, % at 3 µM. HEK293-CNG parental cells, cAMP membrane potential fluorescence; normalised: DMSO wells 0%, forskolin wells 100%. 10% of 1,600 active. shares compounds with GalR3 antagonist; in the data active means activation above about 1.3%
# The depositor's hits bear a star; x = not tested or not shown; ! = not confirmed by another sample. Rows were chosen to be rich in hits. Some 1.8% of all compounds tested hit in one or more screens of this group.
SMILES,NR2E3 ag-1,PG9 binder,NR2E3 ag-2,GalR3 antagonist,Rev-erbA mod,GalR3 conf,HEK-CNG parental
O=C(CSc1nnc(-c2ccccc2)n1-c1ccccc1)Nc1ccccc1-c1ccccc1,x,x,x,x,-1.0,x,x
CCC(=O)Nc1nnc(SCC(=O)N2c3ccccc3CC2C)s1 (stereo unspecified),-1.7,-0.3,-21.0,-8.0,2.0,x,x
O=C(N[C@@H](CO)[C@H](O)c1ccc([N+](=O)[O-])cc1)C(Cl)Cl,x,x,x,x,-4.4,x,x
CCc1nnn2c1Cn1c3ccccc3c(=O)n1[C@@H](C(C)C)C2,x,x,x,x,0.5,x,x
CN(C)C(=O)/C(=C/c1cn(-c2ccccc2)nc1-c1cccc([N+](=O)[O-])c1)NC(=O)c1ccccc1,1.4,-1.1,-7.7,0.2,-0.5,x,x
Cc1cccc(-c2nnc(N)s2)c1,-4.4,0.7,-13.1,12.8*,6.6,1.9,0.1
Cc1oc2ccc(O)cc2c1C(=O)c1ccc([N+](=O)[O-])cc1,1.6,-2.9,-37.6,-1.6,-3.2,x,x
CC(C)C(=O)N1CCN(c2nc3ccc(Cl)cc3s2)CC1,-2.6,0.2,-89.4,0.3,-7.2,x,x
COC(=O)c1c(-c2ccccc2)csc1N,0.8,-1.2,-9.7,-3.5,2.2,x,x
COc1ccc(Cn2c(=O)[nH]c3cc(C(=O)N4CCN(Cc5ccccc5)CC4)ccc3c2=O)cc1,0.4,0.2,1.2,65.0*,2.3,88.3*,-0.5
O=[N+]([O-])c1ccc(-c2ccc(S(=O)(=O)NCCN3CCCC3)cc2)cc1,-2.1,-1.1,0.5,41.5*,-0.7,10.4,0.4
CC(=O)OCCCNc1cc(Sc2nc3ccccc3s2)c2nonc2c1[N+](=O)[O-],1.2,x,7.9,x,x,x,x
CCOC(=O)Cn1nc(C)c(NC(=O)COc2cccc(Cl)c2)c1C,0.3,0.5,6.7,21.3*,0.1,-0.3,0.1
N#CCSc1n[nH]c2nc3c(c(=O)n12)C1(CCCC1)Cc1ccccc1-3,2.8,0.0,1.6,x,6.0,-4.5,-0.1
N#C/C(=C\c1ccccc1)C(=O)Nc1nncs1,-0.6,-0.3,-3.8,15.5*,-2.9,8.9,0.3
CC(C)(C)NC(=O)COC(=O)c1snc(C(=O)NC2CCCCC2)c1N,2.2,-3.0,23.8,100.8*,-3.2,123.2*,-0.7
CCN(CC)C(=O)OCCc1cc2ccccc2c(=O)o1,1.2,0.5,-29.0,x,1.3,0.6,0.2
COC(=O)CCCN=C1SCCN1Cc1ccccc1,0.8,-0.1,6.5,15.0*,-0.1,8.1,0.2
CC1CCN(CCCCOc2ccc([N+](=O)[O-])cc2)CC1,-0.8,-0.9,3.2,-6.5,3.4,x,x
COc1cccc(C2N(c3ccccc3)CCN2c2ccccc2)c1OC,1.9,-0.4,3.0,13.8*,3.4,8.5,0.3
Cc1cc(=O)[nH]c(N/N=C/c2ccc(Cl)c([N+](=O)[O-])c2)n1,3.3,0.5,-16.3,13.7*,-8.6,1.8,0.2
COc1ccc(Cc2nnc(NC(=O)C(C)C)s2)cc1,1.3,0.0,-4.5,0.8,1.6,x,x
COc1ccc(NC(=O)CSc2ncccc2C(=O)OC(C)C)cc1OC,2.5,-1.1,35.8,28.0*,-0.9,12.9*,-0.3
COc1ccc(CNC(=O)c2c(N)[nH]c(C(=O)c3ccccc3)c2-c2ccc3ccccc3c2)cc1OC,x,0.4,x,-7.1,-6.6,x,x
COC(=O)[C@]12C[C@H](CC(=O)NCc3ccc(OC)c(OC)c3)C(=O)N(Cc3cccc4ccccc34)C1=C[C@H](C1CCCC1)O[C@@H]2C,x,x,x,x,-3.0,x,x
SMILES,NR2E3 ag-1,PG9 binder,NR2E3 ag-2,GalR3 antagonist,Rev-erbA mod,GalR3 conf,HEK-CNG parental
CC(C)NC(=O)N1CCCN(c2nc3ccc(Cl)cc3s2)CC1,5.5,0.0,-27.0,19.7*,4.7,6.9,-0.5
O=C(O)CCCCCCCCCCP(=O)(c1ccccc1)c1ccccc1,-1.0,-1.8,-1.1,13.1*,5.9,-1.7,0.3
COCCn1nnnc1C(C(C)C)N(Cc1cccnc1)Cc1cc2cc(OC)ccc2[nH]c1=O (stereo unspecified),-0.3,-0.5,-13.9,10.6,0.3,x,x
CN(C)c1ccc(CC(=O)N2CCCC(c3cc(C(=O)Nc4ccc(C(C)(C)C)cc4)no3)C2)cc1 (stereo unspecified),x,0.2,-15.4,49.0*,9.4,109.3*,-1.1
Cc1[nH]nc(NCCO)c1[N+](=O)[O-],-9.5,0.0,-8.0,x,2.0,69.2*,-0.6
COc1cc(NC(=O)c2cc(C)on2)cc(C(=O)Nc2cccc(C(F)(F)F)c2)c1,-0.6,-0.2,-15.9,-5.0,5.2,5.1,0.3
Cc1cc(=O)[nH]c(N/N=C/c2c(C)nn(-c3ccc(F)cc3)c2Cl)n1,4.7,-1.7,-6.6,-3.6,6.4,x,x
COc1ccccc1-n1c(-c2cc(-c3ccc(F)cc3)n[nH]2)n[nH]c1=S,-2.2,0.4,-18.2,14.0*,0.9,13.0*,0.5
COc1ccccc1CNC(=O)C[C@H]1CC[C@H]2[C@H](COc3ccc(NS(=O)(=O)c4ccc(C)cc4)cc3C(=O)N2C)O1,x,x,x,x,-1.3,x,x
CCOc1ccc(-n2c(SCC(=O)Nc3cccc4ccccc34)nnc2-c2ccccc2)cc1,x,x,x,x,-3.3,x,x
CCOC(=O)Cn1nnc2c(sc3nc4c(c(-c5ccc(Cl)cc5)c32)CCC4)c1=O,1.6,-1.1,-8.9,-6.5,-2.7,x,x
CC(=O)c1cccc(NS(=O)(=O)c2ccc(C(=O)Nc3ccccc3)cc2)c1,0.6,-1.5,75.0*,55.6*,0.2,71.0*,-0.4
Cc1ccc(NC(=S)NCCSc2ccc(Cl)cc2)cc1,-1.8,-1.2,0.6,-5.3,3.3,x,x
COc1ccc(-c2cc(-c3n[nH]c(=S)n3-c3cccc4ccccc34)[nH]n2)cc1,4.2,-0.9,41.5,52.5*,-6.3,48.8*,0.5
CCCC(=O)N1CCC[C@]2(CC[C@H](CCC(C)=O)O2)C1,x,x,x,x,-7.1,x,x
C[C@@H]1CC[C@H]2[C@@H](C)C(O)O[C@@H]3OC4(C)CC[C@@H]1[C@]32OO4 (stereo partly specified),x,x,x,x,-3.0,x,x
C=CCNC(=O)/C(=C/c1cn(-c2ccccc2)nc1-c1cccc([N+](=O)[O-])c1)NC(=O)c1ccccc1,-0.5,0.9,-4.9,15.9*,-1.0,7.8,0.4
COc1ccc(-c2nc(C#N)c(NC(C)c3ccccc3)o2)cc1OC (stereo unspecified),4.8,2.1,-22.8,20.5*,-4.5,38.9*,0.2
Nn1c(SCC(=O)Nc2nccs2)nnc1-c1cc(-c2ccccc2)n[nH]1,x,x,x,x,1.7,x,x
CCNc1nc(CN2CCCCC2)nc2scc(-c3ccccc3)c12,1.3,-0.1,-8.3,18.9*,-4.8,22.2*,5.7*
